Two compounds from ChEMBL document CHEMBL4152241, “Discovery of coumarin-dihydroquinazolinone analogs as niacin receptor 1 agonist with in-vivo anti-obesity efficacy” (Eur J Med Chem, 2018) can be followed below.

Calls of active or inactive are those of the source. The rule behind the calls is not given here.

In assay [1] the test system is Mus musculus. In words: Anti-obesity activity in high fat diet-induced obese C57BL/6J mouse model assessed as lean mass at 20 mg/kg, po for 6 weeks by NMR-MRI analysis (reference value: 25.58 +/- 0.6789 g). Format: functional.
The test system of assay [2] is Mus musculus. The experiment in a line: Anti-obesity activity in high fat diet-induced obese C57BL/6J mouse model assessed as fasting glucose level at 20 mg/kg, po for 6 weeks (reference value: 93.17 +/- 5.793 mg/dL). The class given is functional. In short, it runs like this:
(§1)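 Male C57BL/6J mice, 5-6 weeks old, 22-25 g, fed 60% fat diet to induce obesity. Dosed orally once at 20 mg/kg for six weeks; drug dissolved in DMSO, then mixed into 5% gum acacia in normal saline (working DMSO <5%). Controls were vehicle-treated HFD mice. Body weight was tracked, and fasting glucose was read by glucose meter after a 16 h fast; n=4-6.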

Assay [3] deals with Mus musculus. The experiment in a line: Effect on total cholesterol level in high fat diet-induced obese C57BL/6J mouse model at 20 mg/kg, po for 6 weeks (reference value: 120.8 +/- 7.206 mg/dl). Format: functional.
The subject of assay [4] is Mus musculus. In words: Anti-obesity activity in high fat diet-induced obese C57BL/6J mouse model assessed as plasma leptin level at 20 mg/kg, po for 6 weeks (reference value: 1751 +/- 325.4 pg/mg). Format: functional.
Assay [5] concerns Mus musculus. In words: Anti-obesity activity in high fat diet-induced obese C57BL/6J mouse model assessed as reduction in body weight at 20 mg/kg, po for 6 weeks. The class given is functional. In short, it runs like this: as §1
The test system of assay [6] is Mus musculus. The experiment in a line: Antiobesity activity in high fat diet-induced obese C57BL/6J mouse model assessed as improvement in glucose tolerance at 20 mg/kg, po measured post glucose challenge by intraperitoneal glucose tolerance test. The class given is functional, organism-based. Summed up:
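After six weeks of oral dosing (20 mg/kg) in HFD obese C57BL/6J mice, animals were fasted 16 h and baseline glucose was taken from the tail tip. Glucose 2 g/kg was given i.p., and blood glucose was measured at 15, 30, 60, 90 and 120 min. Mean ± SEM, 4-5 mice/group.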

In assay [7] the test system is Mus musculus. The experiment in a line: Effect on serum triglyceride level in high fat diet-induced obese C57BL/6J mouse model at 20 mg/kg, po for 6 weeks (reference value: 40.96 +/- 4.592 mg/dl). Format: functional.
Assay [8] concerns Mus musculus. In words: Effect on LDL cholesterol level in high fat diet-induced obese C57BL/6J mouse model at 20 mg/kg, po for 6 weeks (reference value: 11.56 +/- 1.587 mg/dl). Format: functional.
Assay [9] deals with Mus musculus. In words: Anti-obesity activity in high fat diet-induced obese C57BL/6J mouse model assessed as reduction in body weight gain at 20 mg/kg, po for 6 weeks. The class given is functional, organism-based. In short, it runs like this: as §1
Assay [10] concerns Mus musculus. The experiment in a line: Anti-obesity activity in high fat diet-induced obese C57BL/6J mouse model assessed as fat mass at 20 mg/kg, po for 6 weeks by NMR-MRI analysis (reference value: 16.52 +/- 1.154 g). The class given is functional.
In assay [11] the test system is Mus musculus. In words: Effect on HDL cholesterol level in high fat diet-induced obese C57BL/6J mouse model at 20 mg/kg, po for 6 weeks (reference value: 57.8 +/- 3.385 mg/dl). The class given is functional.
For assay [12], the system named is Mus musculus. The experiment in a line: Anti-obesity activity in high fat diet-induced obese C57BL/6J mouse model assessed as decrease in fat mass at 10 mg/kg, po for 6 weeks by NMR-MRI analysis. The class given is functional, organism-based. In short, it runs like this: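 Male C57BL/6J mice, 5-6 weeks old (22-25 g), made obese on a 60% fat diet. Dosed orally for six weeks, dissolved in DMSO then mixed into 5% gum acacia in normal saline (working DMSO <5%), against HFD vehicle-treated mice. Total body fat compared at end of treatment, n=4-5/group, by one-way ANOVA with Newman-Keuls test.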

The test system of assay [13] is Mus musculus. The experiment in a line: Anti-obesity activity in high fat diet-induced obese C57BL/6J mouse model assessed as reduction in body weight gain at 10 mg/kg, po for 6 weeks. Format: functional, organism-based. In short, it runs like this:
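High-fat (60% fat) diet-induced obese male C57BL/6J mice, started at 5-6 weeks old and 22-25 g. Oral dosing for six weeks from a DMSO stock diluted into 5% gum acacia/normal saline (working DMSO <5%), against HFD vehicle controls. Cumulative body weight gain tracked over treatment, n=4-5, analysed by two-way ANOVA.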

On to `COc1ccc(-c2cc3cc(C4Nc5ccccc5C(=O)N4C)cc(C)c3oc2=O)cc1` (stereo not drawn), for which the Activity with Mus musculus [1] was 23.16 g; in the assay with Mus musculus [2] it was 63 mg/dL; in the assay with Mus musculus [3] it was 95.6 mg/dL; with Mus musculus [4] it was 807.6 pg/mg; in the assay with Mus musculus [5], 0.72 g; in the assay on Mus musculus [7] it was 36.97 mg/dL. In addition, the Activity in the assay on Mus musculus [8] was found to be 10.4 mg/dL; in the assay on Mus musculus [10] it was 13.01 g; in the assay with Mus musculus [11], 45.92 mg/dL. Moreover, the result in the assay on Mus musculus [6] was inactive. Besides, the outcome in the assay on Mus musculus [9] was Active.
Turning to `C[C@H]1CNCCc2ccc(Cl)cc21`, the outcome in the assay on Mus musculus [12] and in the assay on Mus musculus [13] was Active.
